TbHK1 inh: blocks Trypanosoma brucei hexokinase 1 activity. recombinant TbHK1, G6PDH-coupled NADH A340. inhibition, % at 10 µM. actives 0.11% (n = 220,000). AID 1430;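 active = inhibition of 50% or more in the single-dose primary screen; inactive = inhibition below 50%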
Runt-SMMHC FRET: inhibitors of human RUNX1 Runt domain binding to CBFb-SMMHC; Q01196+Q13951; Cerulean-Runt/Venus-CBFb-SMMHC FRET ratio 530/480, 1 h; inhibition, % at 20 µM; actives 0.74% (n = 220,000); AID 1434;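 active = mean inhibition across duplicate retests at 20 µM reaching about 50%, limit read from the data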;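 also: inhibitors lower the FRET ratio by blocking Runt binding to CBFb-SMMHC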
Target sequence (Q01196 whole entry, looked up, the tested form may be a part): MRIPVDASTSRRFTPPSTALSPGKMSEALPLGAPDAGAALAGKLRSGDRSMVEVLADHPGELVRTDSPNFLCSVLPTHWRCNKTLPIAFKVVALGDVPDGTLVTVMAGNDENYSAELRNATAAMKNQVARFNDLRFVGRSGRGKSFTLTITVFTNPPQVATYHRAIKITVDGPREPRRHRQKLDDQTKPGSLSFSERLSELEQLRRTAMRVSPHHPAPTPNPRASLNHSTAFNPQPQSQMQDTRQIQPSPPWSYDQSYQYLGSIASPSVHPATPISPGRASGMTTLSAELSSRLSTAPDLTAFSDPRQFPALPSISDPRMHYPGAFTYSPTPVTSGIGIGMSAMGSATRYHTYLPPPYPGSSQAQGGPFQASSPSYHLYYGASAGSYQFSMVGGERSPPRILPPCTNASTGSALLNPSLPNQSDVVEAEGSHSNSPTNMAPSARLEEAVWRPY
Target sequence (Q13951 whole entry, looked up, the tested form may be a part): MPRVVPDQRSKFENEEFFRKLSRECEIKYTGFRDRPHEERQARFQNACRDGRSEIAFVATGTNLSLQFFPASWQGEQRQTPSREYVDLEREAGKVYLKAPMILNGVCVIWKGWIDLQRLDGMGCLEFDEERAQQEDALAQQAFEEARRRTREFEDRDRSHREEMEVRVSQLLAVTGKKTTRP
RanGTP-Impb inh: disruptors of Ran-importin-beta complex formation – biochemical, FRET, CFP-Ran, YFP-importin-beta, homogeneous, primary screen. cell-free CFP-Ran/YFP-importin-beta FRET ratio. AID 2216. inhibition, % (concentration not given with the values). actives 1.1% (n = 300,000);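 active = more than half of the replicate wells show a fall in the fluorescence ratio signal beyond about 16%, limit read from the data, passing the limit was not always enough; inconclusive = exactly half of the replicate wells pass the set limit; inactive = fewer than half of replicates pass the limit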
Hck Nef HTS: human Hck-Nef kinase inhibition. Recombinant Hck-YEEI plus Nef, Z-Lyte FRET kinase assay. actives 0.68% (n = 220,000). inhibition, % at 20 µM. AID 463187. P08631;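 active = Hck-Nef kinase inhibition above about 50%, limit read from the data; inactive = inhibition below that limit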
Runt-CBFb FRET: inhibitors of human RUNX1 Runt domain binding to CBFb; Q01196+Q13951; actives 0.46% (n = 220,000); inhibition, % at 20 µM; Cerulean-Runt/Venus-CBFb FRET ratio 530/480, 1 h;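 active = inhibition over about 50% at 20 µM in the single-dose screen, limit read from the data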
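test system = Cerulean-Runt domain fusion protein, energy donor | probe or stimulus = Venus-CBFb binding partner, 100 nM | incubation = two 1 h room-temperature incubations shielded from light | detection = fluorescence energy transfer, 422 nm excitation, 530/480 nm emission | measure = loss of energy transfer signal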
A number is an active result. Only some compounds are listed: those with a hit (about 1.9% of all), similar ones and a draw of the others.

How did COC(=O)c1ccccc1NC(=O)NC1CCN(Cc2ccccc2)CC1 do in these assays?
TbHK1 inh: inactive; Runt-SMMHC FRET: inactive; RanGTP-Impb inh: inactive; Hck Nef HTS: inactive; Runt-CBFb FRET: 91

What do the screens show for `COc1ccc(/C=C/C(=O)N2CCN(C)CC2)cc1S(=O)(=O)N1CCCCC1`?
TbHK1 inh: inactive; Runt-SMMHC FRET: inactive; RanGTP-Impb inh: 77; Hck Nef HTS: inactive; Runt-CBFb FRET: inactive

Results for Nc1nc(N2CCOCC2)cc(=O)[nH]1 ?
TbHK1 inh: inactive; Runt-SMMHC FRET: inactive; RanGTP-Impb inh: 20.3; Hck Nef HTS: inactive; Runt-CBFb FRET: inactive

What do the screens show for `COC(=O)c1c(C)c2c(C)cc3ccccn3c-2c1C(=O)OC`?
TbHK1 inh: inactive; Runt-SMMHC FRET: inactive; RanGTP-Impb inh: inactive; Hck Nef HTS: inactive; Runt-CBFb FRET: inactive

What do the screens show for `CC(CCc1ccc(O)cc1)NCCc1ccc(O)c(O)c1` (centres undefined)?
RanGTP-Impb inh: 40.3

Results for Oc1ccc(Cl)cc1N=Cc1sc2ccccc2c1Cl ?
TbHK1 inh: inactive; Runt-SMMHC FRET: inactive; RanGTP-Impb inh: inconclusive; Hck Nef HTS: inactive

Results for CN(C)C(=O)c1ccc(-c2cc(C(F)(F)F)n(C)n2)s1 ?
TbHK1 inh: inactive; Runt-SMMHC FRET: inactive; RanGTP-Impb inh: inactive; Hck Nef HTS: inactive; Runt-CBFb FRET: inactive

How did CCc1cc(=O)oc2c(C)c(O)c(CN3CCCCC3)cc12 do in these assays?
TbHK1 inh: inactive; Runt-SMMHC FRET: 78; RanGTP-Impb inh: 53; Hck Nef HTS: inactive; Runt-CBFb FRET: 73

How did Cc1ccc(C2C(C(=O)c3cccs3)=C(O)C(=O)N2CCN2CCOCC2)o1 (centres undefined) do in these assays?
TbHK1 inh: inactive; Runt-SMMHC FRET: inactive; RanGTP-Impb inh: inactive; Hck Nef HTS: inactive; Runt-CBFb FRET: inactive

What do the screens show for `N#Cc1c2c(c(NCCN3CCOCC3)n3c1nc1ccccc13)CCCC2`?
TbHK1 inh: inactive; Runt-SMMHC FRET: 111.4; RanGTP-Impb inh: 45.4; Hck Nef HTS: inactive; Runt-CBFb FRET: 50.1

Results for Cc1ccc2nc(NCCC(=O)O)nc(-c3ccccc3)c2c1 ?
TbHK1 inh: inactive; Runt-SMMHC FRET: 90; RanGTP-Impb inh: inactive; Hck Nef HTS: inactive; Runt-CBFb FRET: inactive

What do the screens show for `C(=N\NC1=NCCN1)/c1ccncc1`?
RanGTP-Impb inh: inactive

What do the screens show for `CN(C)CCCNc1c2c(nc3cc(-c4cccc(F)c4)nn13)CCC2`?
TbHK1 inh: inactive; Runt-SMMHC FRET: inactive; RanGTP-Impb inh: 27; Hck Nef HTS: inactive; Runt-CBFb FRET: inactive

Results for CCN(CC)c1ccc2cc(S(=O)(=O)c3ccc(Cl)cc3)c(=O)oc2c1 ?
TbHK1 inh: inactive; Runt-SMMHC FRET: 81; RanGTP-Impb inh: 128; Hck Nef HTS: inactive; Runt-CBFb FRET: inactive

Results for Cc1ccc2cc(C#N)c(N3CCCN(S(=O)(=O)c4ccccc4)CC3)nc2c1 ?
TbHK1 inh: inactive; Runt-SMMHC FRET: inactive; RanGTP-Impb inh: inconclusive; Hck Nef HTS: inactive; Runt-CBFb FRET: inactive

What do the screens show for `CCOc1ccc(C(C)=O)cc1NC(=O)/C=C\C(=O)O`?
TbHK1 inh: inactive; Runt-SMMHC FRET: inactive; RanGTP-Impb inh: inactive; Hck Nef HTS: inactive; Runt-CBFb FRET: inactive

Results for O=C(Nc1ccc(F)cc1)Nc1nnc(-c2ccco2)s1 ?
TbHK1 inh: inactive; Runt-SMMHC FRET: inactive; RanGTP-Impb inh: inactive; Hck Nef HTS: inactive; Runt-CBFb FRET: inactive

What do the screens show for `CC(=O)NS(=O)(=O)c1ccc(NS(=O)(=O)c2ccc3ccccc3c2)cc1`?
RanGTP-Impb inh: inactive

Results for COC(=O)C1=COC(C)C2CN3CCc4c([nH]c5ccccc45)C3CC12 (centres undefined) ?
TbHK1 inh: inactive; Runt-SMMHC FRET: inactive; RanGTP-Impb inh: 122; Hck Nef HTS: inactive; Runt-CBFb FRET: inactive

How did CCN1CCc2nc(NC(=O)c3ccccc3)sc2C1 do in these assays?
TbHK1 inh: inactive; Runt-SMMHC FRET: 108.8; RanGTP-Impb inh: 52.6; Hck Nef HTS: inactive; Runt-CBFb FRET: inactive

What do the screens show for `Nc1c(C(=O)NCc2ccc3c(c2)OCO3)c2nc3ccccc3nc2n1CCCN1CCOCC1`?
TbHK1 inh: inactive; Runt-SMMHC FRET: 81.1; RanGTP-Impb inh: 61.1; Hck Nef HTS: inactive; Runt-CBFb FRET: inactive

How did Nc1c(C(=O)OCC2CCCO2)c2nc3ccccc3nc2n1C1CCCC1 (centres undefined) do in these assays?
TbHK1 inh: inactive; Runt-SMMHC FRET: 85; RanGTP-Impb inh: inactive; Hck Nef HTS: inactive; Runt-CBFb FRET: inactive

How did CSCC(C)N1CCC(n2nccc2NC(=O)c2ccccc2C)CC1 (centres undefined) do in these assays?
RanGTP-Impb inh: 20.9

What do the screens show for `COCCn1c(=N)c(S(=O)(=O)c2ccc(F)cc2)cc2c(=O)n3ccccc3nc21`?
RanGTP-Impb inh: 160

How did Cc1cccc(NC(=O)CCC(=O)Nc2nnc(C(F)(F)F)s2)c1 do in these assays?
TbHK1 inh: inactive; Runt-SMMHC FRET: inactive; RanGTP-Impb inh: inactive; Hck Nef HTS: inactive; Runt-CBFb FRET: inactive

What do the screens show for `CCOCCCNC(=S)NCCCNc1nc2c(C)cc(C)cc2cc1C#N`?
TbHK1 inh: inactive; Runt-SMMHC FRET: 91; Hck Nef HTS: inactive; Runt-CBFb FRET: inactive

Results for CN(C)c1c2ccccc2nc2c(F)c(F)c(F)c(F)c12 ?
TbHK1 inh: inactive; Runt-SMMHC FRET: inactive; RanGTP-Impb inh: 23.1; Hck Nef HTS: inactive

How did C=CCSc1nc(N2CCOCC2)c2c(c1C#N)CC(C)(C)N(C)C2 do in these assays?
TbHK1 inh: inactive; Runt-SMMHC FRET: inactive; RanGTP-Impb inh: inconclusive; Hck Nef HTS: inactive; Runt-CBFb FRET: inactive

How did Nn1c(SCC(=O)Nc2ccc(OC(F)F)cc2)nnc(Cc2ccccc2)c1=O do in these assays?
RanGTP-Impb inh: inactive

Results for O=C(/C=C/c1ccccc1)NCCS(=O)(=O)N1CCN(c2ccc(F)cc2)CC1 ?
RanGTP-Impb inh: inactive

How did COc1cc(/C=N/NC(=O)c2ccccc2O)ccc1OCC(=O)Nc1ccccc1 do in these assays?
RanGTP-Impb inh: inactive

Results for CN(C(=O)CCN1C(=O)c2ccccc2C1=O)c1ccccc1 ?
RanGTP-Impb inh: inactive

Results for CSCC(C)N1CCC(n2nccc2NC(=O)c2ccc3c(c2)OCO3)CC1 (centres undefined) ?
RanGTP-Impb inh: inactive

What do the screens show for `O=c1c2ccccc2n(CC(O)CN2CCCCC2)c2ccccc12` (centres undefined)?
TbHK1 inh: inactive; Runt-SMMHC FRET: 81; RanGTP-Impb inh: 96; Hck Nef HTS: 154; Runt-CBFb FRET: 61

How did Cc1ccc2cc3c(NC(=O)C(C)C)nn(C)c3nc2c1 do in these assays?
TbHK1 inh: inactive; Runt-SMMHC FRET: inactive; RanGTP-Impb inh: inactive; Hck Nef HTS: inactive; Runt-CBFb FRET: inactive

How did N#Cc1c(NC(=O)c2ccc(Br)o2)n(-c2ccccc2)c2nc3ccccc3nc12 do in these assays?
TbHK1 inh: inactive; Runt-SMMHC FRET: 81; RanGTP-Impb inh: 162; Hck Nef HTS: inactive; Runt-CBFb FRET: inactive

What do the screens show for `CCOc1ccc(N(CC(=O)Nc2nccs2)S(=O)(=O)c2c(C)[nH]c(=O)[nH]c2=O)cc1`?
TbHK1 inh: inactive; Runt-SMMHC FRET: inactive; RanGTP-Impb inh: inactive; Hck Nef HTS: inactive; Runt-CBFb FRET: inactive

What do the screens show for `CCN(C(=O)COC(=O)/C=C/c1cccc([N+](=O)[O-])c1)c1ccccc1`?
TbHK1 inh: inactive; Runt-SMMHC FRET: inactive; RanGTP-Impb inh: inactive; Hck Nef HTS: inactive; Runt-CBFb FRET: inactive
